ChEMBL document CHEMBL2010740, “Synthesis and evaluation of 2-amido-3-carboxamide thiophene CB₂ receptor agonists for pain management” (Bioorg Med Chem Lett, 2012)

How the values were obtained:
[1] = molecular target: Cannabinoid receptor 2 (Homo sapiens, UniProt P34972); assay: Displacement of [3H]CP-55940 from human recombinant CB2 receptor expressed in HEK293 cells after 90 mins; assay type: cell-based
Outline: (§1)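 Competitive binding: [³H]CP-55,940 displaced from membranes of HEK 293 cells stably transfected with human or rat CB₂, or CHO cells stably transfected with human or rat CB₁. Reported as pKi. Determinations >2 (duplicate of duplicate).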

[2] = molecular target: T1, Cannabinoid receptor 2 (Rattus norvegicus, UniProt Q9QZN9); assay: Displacement of [3H]CP-55940 from rat recombinant CB2 receptor expressed in HEK293 cells after 90 mins; assay type: cell-based; outline: as §1
T1 sequence (Q9QZN9 whole entry): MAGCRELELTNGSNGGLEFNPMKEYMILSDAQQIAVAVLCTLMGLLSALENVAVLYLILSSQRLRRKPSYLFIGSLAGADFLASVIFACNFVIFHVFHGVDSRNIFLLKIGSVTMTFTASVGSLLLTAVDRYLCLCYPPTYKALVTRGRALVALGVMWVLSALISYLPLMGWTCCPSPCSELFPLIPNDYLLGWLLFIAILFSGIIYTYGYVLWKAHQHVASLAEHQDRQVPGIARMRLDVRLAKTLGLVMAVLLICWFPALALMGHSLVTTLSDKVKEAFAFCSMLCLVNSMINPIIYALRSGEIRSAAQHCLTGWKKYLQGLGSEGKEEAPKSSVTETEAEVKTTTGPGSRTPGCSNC

[3] = molecular target: Cannabinoid receptor 1 (Homo sapiens, UniProt P21554); assay: Displacement of [3H]CP-55940 from human recombinant CB1 receptor expressed in CHO cells after 90 mins; assay type: cell-based; outline: as §1
Sequence of Cannabinoid receptor 1 (P21554 whole entry): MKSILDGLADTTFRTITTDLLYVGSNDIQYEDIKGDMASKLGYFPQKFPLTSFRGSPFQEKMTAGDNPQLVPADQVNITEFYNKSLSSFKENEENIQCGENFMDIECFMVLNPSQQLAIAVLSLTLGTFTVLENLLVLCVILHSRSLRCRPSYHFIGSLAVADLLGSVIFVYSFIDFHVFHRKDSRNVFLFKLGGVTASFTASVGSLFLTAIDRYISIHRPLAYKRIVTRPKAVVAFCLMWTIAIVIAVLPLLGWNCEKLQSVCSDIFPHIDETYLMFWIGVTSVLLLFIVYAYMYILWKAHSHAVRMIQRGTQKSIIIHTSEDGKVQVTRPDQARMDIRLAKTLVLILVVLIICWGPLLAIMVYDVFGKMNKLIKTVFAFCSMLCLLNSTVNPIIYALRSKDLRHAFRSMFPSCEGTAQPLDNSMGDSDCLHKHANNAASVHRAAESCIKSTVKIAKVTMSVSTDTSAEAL

[4] = tested on: Rattus norvegicus; assay: Neurotoxicity in rat assessed as decrease in spontaneous locomotory activity at 1 umol/kg, ip after 30 mins; assay type: toxicity, organism-based; design: scale not given: the % may be the effect or the level left; settings: in vivo, 0.5 h
Outline: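 Given intraperitoneally 30 min before testing; horizontal locomotor activity was recorded and compared across doses.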

Sequence of Cannabinoid receptor 2 (Homo sapiens, UniProt P34972) (P34972 whole entry): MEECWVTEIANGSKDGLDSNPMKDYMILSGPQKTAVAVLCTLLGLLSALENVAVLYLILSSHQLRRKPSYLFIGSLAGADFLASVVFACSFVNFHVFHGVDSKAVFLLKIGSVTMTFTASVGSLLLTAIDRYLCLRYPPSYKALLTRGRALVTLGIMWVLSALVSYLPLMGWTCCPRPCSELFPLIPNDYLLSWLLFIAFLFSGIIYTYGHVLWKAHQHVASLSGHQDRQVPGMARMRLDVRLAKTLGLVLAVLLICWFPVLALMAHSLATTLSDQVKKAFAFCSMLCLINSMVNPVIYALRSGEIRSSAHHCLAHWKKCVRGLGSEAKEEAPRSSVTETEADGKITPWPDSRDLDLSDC

Row | SMILES | Ki [1] [nM] | Ki [2] [nM] | Ki [3] [nM] | Activity [4] [%]
1 | COCCNC(=O)c1c(NC(=O)C23CC4CC(CC2C4)C3)sc2c1CCOC2 | 120 | 263 | > 10000 | –
2 | CCCNC(=O)c1c(NC(=O)C23CC4CC(CC(C4)O2)C3)sc2c1CCOC2 | 257 | 490 | > 10000 | –
3 | O=C(CCCN1CCC(O)(c2ccc(Cl)cc2)CC1)c1ccc(F)cc1 [HALOPERIDOL] | – | – | – | 68
